Results on seven compounds are retold here after ChEMBL document CHEMBL1221308, “Synthesis and biological evaluation of new jasplakinolide (jaspamide) analogs” (Bioorg Med Chem Lett, 2010).

For one assay, the system named is CA46. Kind of assay: Growth inhibition of human CA46 cells […] after 24 hrs. To be noted: Homo sapiens, CA46, 24 h. It is filed as functional, cell-based. In a few lines:
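Human CA46 Burkitt lymphoma cells treated for 24 h; growth read as cell number, IC50 derived from that count.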
The IC50 is the concentration that gives 50% inhibition. In the case of `COc1ccc([C@H]2CC(=O)O[C@@H](C)C[C@@H](C)/C=C(\C)C[C@@H](C)C(=O)N[C@@H](C)C(=O)N(C)[C@H](Cc3c(Br)[nH]c4ccccc34)C(=O)N2)cc1`, the IC50 was 20 nM. For `C/C1=C\[C@H](C)C[C@H](C)OC(=O)C[C@H](c2ccccc2)NC(=O)[C@@H](Cc2c(Br)[nH]c3ccccc23)N(C)C(=O)[C@H](C)NC(=O)CC1`, the IC50 turned out to be 200 nM. For the compound `COc1ccc([C@H]2CC(=O)O[C@@H](C)C[C@@H](C)/C=C(\C)CCC(=O)N[C@@H](C)C(=O)N[C@H](Cc3c(Br)[nH]c4ccccc34)C(=O)N2)cc1`, the IC50 worked out at 3000 nM. On the same count and under the same terms, under `COc1ccc([C@H]2CC(=O)O[C@@H](C)C[C@@H](C)/C=C(\C)CCC(=O)N[C@@H](C)C(=O)N(C)[C@H](Cc3c[nH]c4ccccc34)C(=O)N2)cc1` stands 200 nM.

Regarding `COc1ccc([C@H]2CC(=O)O[C@@H](C)C[C@@H](C)/C=C(\C)CCC(=O)NCC(=O)N(C)[C@H](Cc3c(Br)[nH]c4ccccc34)C(=O)N2)cc1`, the IC50 amounted to 300 nM.

Staying with this assay, now noted: ca46.
Turning to `COc1ccc([C@H]2CC(=O)NC(C)C[C@@H](C)/C=C(\C)CCC(=O)N[C@@H](C)C(=O)N(C)[C@H](Cc3c(Br)[nH]c4ccccc34)C(=O)N2)cc1` (single isomer, unassigned; diastereomer 2), the IC50 amounted to 3000 nM. On to `COc1ccc([C@H]2CC(=O)NC(C)C[C@@H](C)/C=C(\C)CCC(=O)N[C@@H](C)C(=O)N(C)[C@H](Cc3c(Br)[nH]c4ccccc34)C(=O)N2)cc1` (stereo in doubt), for which the IC50 stood at 750 nM.
